ChEMBL document CHEMBL1148825, “Beta- and gamma-di- and tripeptides as potential substrates for the oligopeptide transporter hPepT1” (J Med Chem, 2007)
Active and inactive are the calls of the source. The rule behind the calls is not given here. Square brackets hold non-standard residues; d marks the D form. Peptide text beside a SMILES is read from it. Sar = CNCC(=O)O

Columns and labels:
[1] = Apparent permeability from apical to basolateral side of human Caco-2 cells in presence of 5 mM GlySar; assay type: ADME, cell-based; conditions: Caco-2, with GlySar 5 mM
[2] = Apparent permeability from apical to basolateral side of human Caco-2 cells; assay type: ADME, cell-based
Outline: (§1)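 Caco-2 monolayers (passage 94-100) on polycarbonate inserts, differentiated 24 ± 1 days. Transport in HBSS with pH gradient: apical pH 6.0 (10 mM MES), basolateral pH 7.4 (25 mM HEPES), 0.5% DMSO final. Samples taken at intervals, replaced with HBSS + 0.5% DMSO. Papp = dQ/dt × 1/(A × c0), from steady-state flux; n = 3-4.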

[3] = target: T1, Solute carrier family 15 member 1 (Homo sapiens) (UniProt P46059); experiment: Inhibition of [3H]GlySar uptake at human PepT1 in Caco-2 cells; assay type: cell-based
T1 sequence (whole entry): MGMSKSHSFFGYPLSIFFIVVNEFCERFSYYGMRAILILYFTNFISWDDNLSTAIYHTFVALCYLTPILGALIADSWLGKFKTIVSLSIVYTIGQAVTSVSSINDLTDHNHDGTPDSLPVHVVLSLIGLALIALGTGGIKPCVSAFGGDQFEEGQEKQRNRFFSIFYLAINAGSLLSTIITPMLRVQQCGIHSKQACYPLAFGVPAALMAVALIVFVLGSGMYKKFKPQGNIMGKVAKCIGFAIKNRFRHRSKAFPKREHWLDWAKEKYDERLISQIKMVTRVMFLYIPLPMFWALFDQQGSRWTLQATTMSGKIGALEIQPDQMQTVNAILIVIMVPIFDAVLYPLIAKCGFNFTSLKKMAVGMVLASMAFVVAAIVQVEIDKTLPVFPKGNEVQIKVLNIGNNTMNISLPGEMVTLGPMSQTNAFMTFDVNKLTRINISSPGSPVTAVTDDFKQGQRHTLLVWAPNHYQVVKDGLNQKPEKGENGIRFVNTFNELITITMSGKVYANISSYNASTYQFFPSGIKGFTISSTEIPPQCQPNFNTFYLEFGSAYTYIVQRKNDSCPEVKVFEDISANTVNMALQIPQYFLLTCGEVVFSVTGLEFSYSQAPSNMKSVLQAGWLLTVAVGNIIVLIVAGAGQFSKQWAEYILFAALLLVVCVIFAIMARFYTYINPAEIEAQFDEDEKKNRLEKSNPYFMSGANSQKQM
Outline: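 Uptake into differentiated Caco-2 monolayers under apical pH 6.0/basolateral pH 7.4 HBSS. 5 min incubation with 1 µCi/mL [3H]GlySar (250 nM), with or without 4 mM test compound in the apical donor chamber. Stopped by removing solution and three ice-cold HBSS washes. Monolayer radioactivity counted relative to control; SD, n = 3, significance at p < 0.05.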

[4] = Apparent permeability from basolateral to apical side of human Caco-2 cells; assay type: ADME, cell-based; outline: as §1
[5] = Apparent permeability from apical to basolateral side of human Caco-2 cells at pH 7.4 after 180 mins; assay type: ADME, cell-based; conditions: Caco-2, pH 7.4
Outline: (§2)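 Caco-2 monolayers (passage 94-100, differentiated 24 ± 1 days on inserts). Transport in HBSS at pH 7.4 on both sides, 0.5% DMSO final, over 180 min. Run with and without P-gp inhibitor GF120918 at 2 µM. Samples taken at intervals. Papp from steady-state flux divided by filter area and initial donor concentration.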

[6] = Apparent permeability from basolateral to apical side of human Caco-2 cells at pH 7.4 after 180 mins; assay type: ADME, cell-based; conditions: Caco-2, pH 7.4; outline: as §2
[7] = Apparent permeability across human Caco-2 cells; assay type: ADME, cell-based
Outline: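 Caco-2 monolayers (passage 94-100) on 0.4 µm polycarbonate inserts, seeded 4.4 × 10^5 cells per cm2, differentiated 24 ± 1 days. Transport in HBSS with 0.5% DMSO, apical pH 6.0 (10 mM MES), basolateral pH 7.4 (25 mM HEPES); P-gp runs at pH 7.4. Both directions sampled over time. Papp = dQ/dt × 1/(A × c0); n = 3-4.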

Row | Papp A→B [1] [×10⁻⁶ cm/s] | Papp A→B [2] [×10⁻⁶ cm/s] | Activity [3] | Papp B→A [4] [×10⁻⁶ cm/s] | Papp A→B at 3 h [5] [×10⁻⁶ cm/s] | Papp B→A at 3 h [6] [×10⁻⁶ cm/s] | SMILES | Papp [7] [×10⁻⁶ cm/s]
1 | 0.043 | 0.044 | inactive | – | – | – | C[C@@H](CC(=O)O)NC(=O)C[C@H](C)NC(=O)C[C@@H](N)CO | –
2 | – | 0.037 | Active | 0.078 | 0.044 | 0.051 | C[C@H](N)CC(=O)N[C@@H](CCCCN)CC(=O)O | –
3 | 0.023 | 0.024 | Active | 0.071 | – | – | CC(C)C[C@@H](CNC(=O)[C@@H](C)CNC(=O)[C@H](CN)C(C)C)C(=O)O | –
4 | 0.039 | 0.049 | Active | 0.061 | – | – | C[C@H](N)CC(=O)N[C@@H](CCCCN)CC(=O)N[C@H](CC(=O)O)Cc1ccccc1 | –
5 | – | – | – | – | – | – | CN(CC(=O)O)C(=O)CN [GLYCYLSARCOSINE] (H-Gly-[Sar]-OH) | 11
6 | 0.031 | 0.037 | Active | 0.071 | – | – | NCCCC[C@@H](CC(=O)N[C@H](CC(=O)O)Cc1ccccc1)NC(=O)C[C@@H](N)CO | –
7 | 0.045 | 0.072 | Active | 0.075 | – | – | NCCCC[C@H](N)CC(=O)N[C@H](CC(=O)O)Cc1ccccc1 | –
8 | 0.028 | 0.033 | Active | 0.097 | 0.021 | 0.115 | CCC[C@@H](C[C@H](C)NC(=O)[C@H](C)C[C@@H](NC(=O)[C@@H](Cc1ccccc1)C[C@@H](C)N)C(C)C)C(=O)O | –
9 | 0.026 | 0.034 | inactive | 0.094 | – | – | CC(C)C[C@H](CCNC(=O)[C@H](C)CCNC(=O)[C@@H](CCN)C(C)C)C(=O)O | –
10 | 0.393 | 0.754 | Active | 0.124 | – | – | CC(C)[C@H](N)CC(=S)N[C@@H](C)CC(=O)O | –
11 | 0.291 | 0.613 | Active | 0.129 | – | – | CC(C)C[C@@H](CC(=O)O)NC(=O)C[C@H](C)N | –
12 | 0.055 | 0.095 | Active | 0.084 | – | – | CC(C)C[C@@H](CC(=O)O)NC(=O)[C@@H](C)CN | –
